# In BindingDB's records for doi:10.1021/jm00130a016 (American Cyanamid, 1989):
# pIC50: −log10 of the molar value.
# Target: T1, Sterol O-acyltransferase 1 (Rattus norvegicus, UniProt O70536)
# T1 sequence (O70536 whole entry): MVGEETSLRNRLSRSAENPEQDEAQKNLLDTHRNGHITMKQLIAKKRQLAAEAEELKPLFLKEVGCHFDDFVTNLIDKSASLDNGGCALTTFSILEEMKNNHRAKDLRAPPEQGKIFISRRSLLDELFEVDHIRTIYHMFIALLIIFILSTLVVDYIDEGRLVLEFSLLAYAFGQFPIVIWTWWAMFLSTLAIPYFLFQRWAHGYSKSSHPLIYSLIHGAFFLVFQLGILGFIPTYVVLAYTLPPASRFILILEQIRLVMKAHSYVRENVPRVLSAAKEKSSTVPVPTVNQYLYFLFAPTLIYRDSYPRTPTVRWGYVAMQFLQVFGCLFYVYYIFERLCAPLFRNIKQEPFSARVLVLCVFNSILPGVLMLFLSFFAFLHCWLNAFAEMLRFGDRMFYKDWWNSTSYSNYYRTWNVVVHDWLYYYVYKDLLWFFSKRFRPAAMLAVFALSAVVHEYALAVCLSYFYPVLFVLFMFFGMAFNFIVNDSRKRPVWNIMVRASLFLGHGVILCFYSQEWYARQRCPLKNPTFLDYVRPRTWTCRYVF
# Experiment: In vitro inhibitory concentration against […] derived from rat adrenals
row,pIC50,Compound
1,5.65,CCCCCCCN(Cc1ccco1)C(=O)Nc1cc(C)c(C)cc1C

# Target: T2, Sterol O-acyltransferase 1 (Homo sapiens, UniProt P35610)
# T2 sequence (P35610 whole entry): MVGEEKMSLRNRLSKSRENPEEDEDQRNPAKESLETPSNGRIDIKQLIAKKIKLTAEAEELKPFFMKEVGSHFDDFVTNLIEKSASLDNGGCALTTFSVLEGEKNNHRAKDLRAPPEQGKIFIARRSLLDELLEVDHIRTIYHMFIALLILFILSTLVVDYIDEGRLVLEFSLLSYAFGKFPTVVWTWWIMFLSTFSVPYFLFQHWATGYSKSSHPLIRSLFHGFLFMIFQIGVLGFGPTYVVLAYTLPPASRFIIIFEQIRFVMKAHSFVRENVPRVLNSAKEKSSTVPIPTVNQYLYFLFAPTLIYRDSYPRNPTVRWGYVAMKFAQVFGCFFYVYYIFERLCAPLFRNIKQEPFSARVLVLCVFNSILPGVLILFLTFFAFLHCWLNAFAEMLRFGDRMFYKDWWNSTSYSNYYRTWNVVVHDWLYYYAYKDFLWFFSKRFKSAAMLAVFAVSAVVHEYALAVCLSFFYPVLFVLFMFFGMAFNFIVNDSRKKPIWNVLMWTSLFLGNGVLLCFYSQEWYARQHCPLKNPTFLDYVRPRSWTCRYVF
# Experiment: In vitro inhibitory concentration against […] derived from smooth muscle cells from thoracic aorta of monkeys
row,pIC50,Compound
1,6.85,CCCCCCCN(Cc1ccco1)C(=O)Nc1cc(C)c(C)cc1C

# Target: T2, Sterol O-acyltransferase 1
# Experiment: In vitro inhibitory concentration against ACAT derived from smooth muscle cells from thoracic aorta of monkeys
# Method in brief: (§1)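 Aortic smooth-muscle cells from African green monkey thoracic aorta, grown 48 h in DMEM/10% FCS with LDL from hypercholesterolemic monkeys plus graded compound concentrations (methanol). Albumin-bound [14C]oleate then added for 2.5 h; cells trypsinized, Folch lipid extraction, [14C]cholesteryl esters isolated by TLC and counted by scintillation; IC50 derived.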
row,pIC50,Compound
1,4.57,CCCCN(C(=O)Nc1ccc(C)cc1C)c1ccccc1
2,5.97,Cc1cc(C)c(NC(=O)N(Cc2ccccc2)Cc2ccccc2)cc1C

# Target: T2, Sterol O-acyltransferase 1
# Experiment: In vitro inhibitory concentration against acyl coenzyme A:cholesterol acyltransferase derived from smooth muscle cells from thoracic aorta of monkeys
# Method in brief: as §1
row,Compound,pIC50
1,CCCCN(Cc1ccccc1)C(=O)Nc1ccc(C)cc1C,5.74
2,CCCCN(Cc1ccccc1)C(=O)Nc1c(Cl)cc(Cl)cc1Cl,5.44
3,Cc1c(Cl)cccc1NC(=O)N(CCC(C)(C)C)Cc1cccs1,5.20
4,CC(C)(C)CCN(Cc1cccs1)C(=O)Nc1ccc(F)cc1F,4.77
5,CCCCN(CCCC)C(=O)Nc1cccc(C)c1,4.62

# More lines, now with the values ahead:
row,pIC50,Compound
1,5.58,CC(C)(C)CCN(Cc1cccs1)C(=O)Nc1c(Cl)cc(Cl)cc1Cl
2,4.89,CCCCN(CCCC)C(=O)Nc1ccc(C)c(Cl)c1
3,4.40,O=C(Nc1cccc(Cl)c1)N(Cc1ccccc1)Cc1ccccc1
